Results reported in ChEMBL document CHEMBL3271970, “Radiopharmaceuticals. 16. Halogenated dopamine analogs. Synthesis and radiolabeling of 6-iododopamine and tissue distribution studies in animals” (J Med Chem, 1976).

How the values were obtained:
Rattus norvegicus [1] = experiment: Biodistribution in thyroid gland of rat assessed per organ at 3.6 x 10^-8 mol, iv measured after 30 mins; type: ADME, organism-based; conditions: in vivo, 0.5 h
Procedure, shortened: (§1)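 [131I]-labelled tracer in water or saline, injected within 30 min of preparation. Rats given 3.6 × 10^-8 mol/rat iv, killed by ether overdose at each time point. Organs excised and radioactivity counted as % dose/organ, mean ± SD of four rats.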

Mus musculus [2] = experiment: Biodistribution in adrenal gland of mouse assessed per organ at 8 to 11 x 10^-8 mol, iv measured after 15 mins; type: ADME, organism-based; conditions: in vivo, 0.25 h
Procedure, shortened: (§2)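 [131I]- or [123I]-6-iododopamine in water or saline, used within 30 min of preparation. Injected iv at 8-11 × 10^-8 mol/mouse. Mice killed by ether overdose at 5-240 min; 3-10 mice per time point. Tissue radioactivity expressed as % dose/organ ± SD.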

Liver [3] = experiment: Biodistribution in liver of mongrel dog assessed per organ at 1.29 x 10^-6 mol, iv measured after 2 hrs; type: ADME, organism-based, Canis lupus familiaris; conditions: in vivo
Procedure, shortened: (§3)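 Radioiodinated ([123I] or [131I]) 6-iododopamine in water or saline, used within 30 min of preparation. Given iv at 1.29 × 10^-6 mol/dog; one dog per time point, killed at 2 or 24 h. Large organs counted as three samples and averaged; adrenals and thyroid taken intact and counted. Expressed as % dose/organ.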

Kidney [4] = experiment: Biodistribution in kidney of mouse assessed per organ at 8 to 11 x 10^-8 mol, iv measured after 15 mins; type: ADME, organism-based; conditions: in vivo, 0.25 h; procedure, shortened: as §2
Adrenal medulla [5] = experiment: Biodistribution in adrenal medulla of rat assessed per organ at 3.6 x 10^-8 mol, iv measured after 2 hrs; type: ADME, organism-based; conditions: in vivo
Procedure, shortened: (§4)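 [131I]-6-iododopamine in water or saline, used within 30 min of preparation. Injected iv at 3.6 × 10^-8 mol/rat. Rats killed by ether overdose at 5, 30 or 60 min, or at 2, 4 or 24 h. Tissue radioactivity expressed as % dose/organ, mean ± SD of four rats.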

Rattus norvegicus [6] = experiment: Biodistribution in adrenal cortex of rat assessed per organ at 3.6 x 10^-8 mol, iv measured after 4 hrs; type: ADME, organism-based; conditions: in vivo; procedure, shortened: as §4
Rattus norvegicus [7] = experiment: Biodistribution in thyroid gland of rat assessed per organ at 3.6 x 10^-8 mol, iv measured after 4 hrs; type: ADME, organism-based; conditions: in vivo; procedure, shortened: as §1
Kidney [8] = experiment: Biodistribution in kidney of mouse assessed per organ at 8 to 11 x 10^-8 mol, iv measured after 120 mins; type: ADME, organism-based; conditions: in vivo, 2 h; procedure, shortened: as §2
Rattus norvegicus [9] = experiment: Biodistribution in adrenal cortex of rat assessed per organ at 3.6 x 10^-8 mol, iv measured after 60 mins; type: ADME, organism-based; conditions: in vivo, 1 h; procedure, shortened: as §4
Mus musculus [10] = experiment: Biodistribution in thyroid gland of mouse assessed per organ at 8 to 11 x 10^-8 mol, iv measured after 30 mins; type: ADME, organism-based; conditions: in vivo, 0.5 h
Procedure, shortened: (§5)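 Tracer labelled with either 123I or 131I, in water or saline, used within 30 min of preparation. Mice dosed iv at 8-11 × 10^-8 mol/mouse and killed by ether overdose. Organs counted as % dose/organ ± SD, n = 3-10 mice per time point.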

[11] = Biodistribution in kidney of mongrel dog assessed per organ at 1.29 x 10^-6 mol, iv measured after 24 hrs; type: ADME, organism-based, Canis lupus familiaris; conditions: in vivo; procedure, shortened: as §3
Rattus norvegicus [12] = experiment: Biodistribution in adrenal cortex of rat assessed per organ at 3.6 x 10^-8 mol, iv measured after 2 hrs; type: ADME, organism-based; conditions: in vivo; procedure, shortened: as §4
Liver [13] = experiment: Biodistribution in liver of rat assessed per organ at 3.6 x 10^-8 mol, iv measured after 30 mins; type: ADME, organism-based; conditions: in vivo, 0.5 h; procedure, shortened: as §1
Liver [14] = experiment: Biodistribution in liver of mouse assessed per organ at 8 to 11 x 10^-8 mol, iv measured after 240 mins; type: ADME, organism-based; conditions: in vivo, 4 h; procedure, shortened: as §2
Rattus norvegicus [15] = experiment: Biodistribution in adrenal cortex of rat assessed per organ at 3.6 x 10^-8 mol, iv measured after 5 mins; type: ADME, organism-based; conditions: in vivo; procedure, shortened: as §4
Adrenal medulla [16] = experiment: Biodistribution in adrenal medulla of rat assessed per organ at 3.6 x 10^-8 mol, iv measured after 30 mins; type: ADME, organism-based; conditions: in vivo, 0.5 h; procedure, shortened: as §4
Liver [17] = experiment: Biodistribution in liver of mongrel dog assessed per organ at 1.29 x 10^-6 mol, iv measured after 24 hrs; type: ADME, organism-based, Canis lupus familiaris; conditions: in vivo; procedure, shortened: as §3
Liver [18] = experiment: Biodistribution in liver of mouse assessed per organ at 8 to 11 x 10^-8 mol, iv measured after 60 mins; type: ADME, organism-based; conditions: in vivo, 1 h; procedure, shortened: as §2
Kidney [19] = experiment: Biodistribution in kidney of mouse assessed per organ at 8 to 11 x 10^-8 mol, iv measured after 5 mins; type: ADME, organism-based; conditions: in vivo; procedure, shortened: as §2
Kidney [20] = experiment: Biodistribution in kidney of mouse assessed per organ at 8 to 11 x 10^-8 mol, iv measured after 30 mins; type: ADME, organism-based; conditions: in vivo, 0.5 h; procedure, shortened: as §2
[21] = Biodistribution in adrenal cortex of mongrel dog assessed per organ at 1.29 x 10^-6 mol, iv measured after 2 hrs; type: ADME, organism-based, Canis lupus familiaris; conditions: in vivo; procedure, shortened: as §3
Liver [22] = experiment: Biodistribution in liver of rat assessed per organ at 3.6 x 10^-8 mol, iv measured after 4 hrs; type: ADME, organism-based; conditions: in vivo; procedure, shortened: as §1
Rattus norvegicus [23] = experiment: Biodistribution in adrenal cortex of rat assessed per organ at 3.6 x 10^-8 mol, iv measured after 30 mins; type: ADME, organism-based; conditions: in vivo, 0.5 h; procedure, shortened: as §4
Mus musculus [24] = experiment: Biodistribution in thyroid gland of mouse assessed per organ at 8 to 11 x 10^-8 mol, iv measured after 120 mins; type: ADME, organism-based; conditions: in vivo, 2 h; procedure, shortened: as §5
[25] = Biodistribution in adrenal medulla of mongrel dog assessed per organ at 1.29 x 10^-6 mol, iv measured after 24 hrs; type: ADME, organism-based, Canis lupus familiaris; conditions: in vivo; procedure, shortened: as §3
Kidney [26] = experiment: Biodistribution in kidney of rat assessed per organ at 3.6 x 10^-8 mol, iv measured after 24 hrs; type: ADME, organism-based; conditions: in vivo; procedure, shortened: as §4
[27] = Biodistribution in thyroid gland of mongrel dog assessed per organ at 1.29 x 10^-6 mol, iv measured after 2 hrs; type: ADME, organism-based, Canis lupus familiaris; conditions: in vivo
Procedure, shortened: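 Radioiodine-labelled tracer given at 1.29 × 10^-6 mol/dog. One dog per time point, killed at 2 or 24 h. Thyroids and other small organs were taken intact and counted. Large organs were sampled three times and averaged. Result given as % dose/organ.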

Mus musculus [28] = experiment: Biodistribution in adrenal gland of mouse assessed per organ at 8 to 11 x 10^-8 mol, iv measured after 240 mins; type: ADME, organism-based; conditions: in vivo, 4 h; procedure, shortened: as §2
Liver [29] = experiment: Biodistribution in liver of mouse assessed per organ at 8 to 11 x 10^-8 mol, iv measured after 5 mins; type: ADME, organism-based; conditions: in vivo; procedure, shortened: as §2
Adrenal medulla [30] = experiment: Biodistribution in adrenal medulla of rat assessed per organ at 3.6 x 10^-8 mol, iv measured after 4 hrs; type: ADME, organism-based; conditions: in vivo; procedure, shortened: as §4
Mus musculus [31] = experiment: Biodistribution in thyroid gland of mouse assessed per organ at 8 to 11 x 10^-8 mol, iv measured after 240 mins; type: ADME, organism-based; conditions: in vivo, 4 h; procedure, shortened: as §5
Liver [32] = experiment: Biodistribution in liver of mouse assessed per organ at 8 to 11 x 10^-8 mol, iv measured after 120 mins; type: ADME, organism-based; conditions: in vivo, 2 h; procedure, shortened: as §2
Mus musculus [33] = experiment: Biodistribution in adrenal gland of mouse assessed per organ at 8 to 11 x 10^-8 mol, iv measured after 30 mins; type: ADME, organism-based; conditions: in vivo, 0.5 h; procedure, shortened: as §2
Kidney [34] = experiment: Biodistribution in kidney of rat assessed per organ at 3.6 x 10^-8 mol, iv measured after 30 mins; type: ADME, organism-based; conditions: in vivo, 0.5 h; procedure, shortened: as §4
Liver [35] = experiment: Biodistribution in liver of rat assessed per organ at 3.6 x 10^-8 mol, iv measured after 24 hrs; type: ADME, organism-based; conditions: in vivo; procedure, shortened: as §1
[36] = Biodistribution in adrenal cortex of mongrel dog assessed per organ at 1.29 x 10^-6 mol, iv measured after 24 hrs; type: ADME, organism-based, Canis lupus familiaris; conditions: in vivo; procedure, shortened: as §3
Adrenal medulla [37] = experiment: Biodistribution in adrenal medulla of rat assessed per organ at 3.6 x 10^-8 mol, iv measured after 24 hrs; type: ADME, organism-based; conditions: in vivo; procedure, shortened: as §4
Mus musculus [38] = experiment: Biodistribution in adrenal gland of mouse assessed per organ at 8 to 11 x 10^-8 mol, iv measured after 60 mins; type: ADME, organism-based; conditions: in vivo, 1 h; procedure, shortened: as §2

Work on `Br.NCCc1cc(O)c(O)cc1[131I]` yielded a Drug uptake (Rattus norvegicus [1]) of 0.062 %ID, a Drug uptake (Mus musculus [2]) of 0.015 %ID and a Drug uptake (Liver [3]) of 2.24 %ID. It also gave a Drug uptake (Kidney [4]) of 3.44 %ID, a Drug uptake (Adrenal medulla [5]) of 0.0035 %ID and a Drug uptake (Rattus norvegicus [6]) of 0.002 %ID. For the same compound, the Drug uptake (Rattus norvegicus [7]) was 0.251 %ID, the Drug uptake (Kidney [8]) was 0.78 %ID and the Drug uptake (Rattus norvegicus [9]) was 0.007 %ID. It also gave a Drug uptake (Mus musculus [10]) of 0.084 %ID, a Drug uptake [11] of 0.075 %ID and a Drug uptake (Rattus norvegicus [12]) of 0.0028 %ID. It also gave a Drug uptake (Liver [13]) of 2.36 %ID, a Drug uptake (Liver [14]) of 0.94 %ID and a Drug uptake (Rattus norvegicus [15]) of 0.0098 %ID. For the same compound, the Drug uptake (Adrenal medulla [16]) was 0.0138 %ID, the Drug uptake (Liver [17]) was 0.48 %ID and the Drug uptake (Liver [18]) was 1.04 %ID. For the same compound, the Drug uptake (Kidney [19]) was 8.03 %ID, the Drug uptake (Kidney [20]) was 1.69 %ID and the Drug uptake [21] was 0.0092 %ID. The Drug uptake (Liver [22]) was 0.265 %ID, the Drug uptake (Rattus norvegicus [23]) was 0.0062 %ID and the Drug uptake (Mus musculus [24]) was 0.176 %ID. For the same compound, the Drug uptake [25] was 0.0021 %ID, the Drug uptake (Kidney [26]) was 0.024 %ID and the Drug uptake [27] was 0.026 %ID. It also gave a Drug uptake (Mus musculus [28]) of 0.012 %ID, a Drug uptake (Liver [29]) of 7.1 %ID and a Drug uptake (Adrenal medulla [30]) of 0.0047 %ID. For the same compound, the Drug uptake (Mus musculus [31]) was 0.158 %ID, the Drug uptake (Liver [32]) was 0.84 %ID and the Drug uptake (Mus musculus [33]) was 0.014 %ID. It also gave a Drug uptake (Kidney [34]) of 2.37 %ID, a Drug uptake (Liver [35]) of 0.072 %ID and a Drug uptake [36] of 0.0104 %ID. It also gave a Drug uptake (Adrenal medulla [37]) of 0.0021 %ID and a Drug uptake (Mus musculus [38]) of 0.0087 %ID.
